# EBNA-1 inh: blocks EBNA-1 binding to DNA | EBNA-1 DNA binding, fluorescence polarization | 300,000 tested, 0.34% active | AID 1950 | inhibition, % at 14.8 µM; in the data active = inhibition above about 28%
# HCV NS3 hel inh: inhibitors of Hepatitis C virus NS3 helicase; inhibition, % at 10.9 µM; 290,000 tested, 0.56% active; NS3 helicase DNA unwinding, Cy5 molecular beacon fluorescence;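 active = inhibition above the mean of all tested compounds plus 3 SD, set per campaign, cut at about 35% in these data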
#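 Compound dosing – single dose, 10.9 µM nominal final, DMSO 0.8% final · System – NS3 helicase fragment of HCV · Buffer or medium – MOPS pH 6.5, MgCl2, DTT, Tween20, BSA · Signal – Cy5 beacon fluorescence read at start and 1 h · Also added – annealed dual-labelled DNA beacon duplex, ATP-started · Schedule – 1 h at 25 °C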
# GPR7 antagonist: human neuropeptides B/W receptor 1 antagonism; P48145; GPR7-expressing cells, fluorescence antagonist assay; inhibition, % at 4.4 µM; 290,000 tested, 1.1% active; in the data active = inhibition above about 16%, passing the limit was not always enough;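 note: cells stimulated with the agonist NPW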
# Target sequence (P48145 whole entry, looked up): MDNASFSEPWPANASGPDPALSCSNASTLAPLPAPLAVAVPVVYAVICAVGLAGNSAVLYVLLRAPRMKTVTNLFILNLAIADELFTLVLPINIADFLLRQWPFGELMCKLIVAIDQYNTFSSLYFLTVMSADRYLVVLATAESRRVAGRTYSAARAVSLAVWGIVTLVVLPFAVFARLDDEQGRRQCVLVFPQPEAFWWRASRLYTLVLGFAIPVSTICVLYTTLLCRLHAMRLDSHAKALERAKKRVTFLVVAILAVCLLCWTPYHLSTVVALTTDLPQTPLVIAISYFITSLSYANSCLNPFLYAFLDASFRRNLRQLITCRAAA
# ZTA DNA inh: blocks Epstein-Barr virus ZTA, an EBNA-1 counter-screen; P03206; ZTA-DNA binding, fluorescence polarization; inhibition, % at 11 µM; 320,000 tested, 0.15% active; AID 2234; in the data active = inhibition above about 33%
# Target sequence (P03206 whole entry, looked up): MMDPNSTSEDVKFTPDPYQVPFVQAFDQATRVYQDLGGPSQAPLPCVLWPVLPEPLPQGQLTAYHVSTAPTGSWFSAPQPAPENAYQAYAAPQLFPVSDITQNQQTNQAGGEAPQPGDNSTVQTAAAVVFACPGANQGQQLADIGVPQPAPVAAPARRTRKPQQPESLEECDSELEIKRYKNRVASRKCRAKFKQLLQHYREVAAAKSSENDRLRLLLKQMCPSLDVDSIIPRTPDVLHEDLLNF
# DNA FID counter: displaces DNA intercalator in HCV helicase counter-screen; DNA fluorescent intercalator displacement, fluorescence; inhibition, % at 7.9 µM; 290,000 tested, 0.17% active; AID 1845; in the data active = inhibition above about 37%;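 note: higher means more ethidium bromide displaced from hairpin DNA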
# Numbers stand for hits; - = inactive; . = not tested or not shown; + = active, no number. Only some compounds are listed: those with a hit (about 2% of all), similar ones and a draw of the others.
SMILES,EBNA-1 inh,HCV NS3 hel inh,GPR7 antagonist,ZTA DNA inh,DNA FID counter
CCN1CCN(CCCNC(=O)c2ccc(/C=C3/Sc4ccccc4N(Cc4ccccc4F)C3=O)cc2)CC1,-,-,-,-,-
Cc1cc(NCCN2CCOCC2)c2ccc3ccccc3c2n1,-,-,-,-,47
CN(c1ccccc1)S(=O)(=O)c1ccc(C(=O)N2CCc3ccccc3C2)cc1,-,-,20,-,-
CC(C)c1ccc(-n2c(-c3ccccc3)c[n+]3c2CCc2ccccc2-3)cc1,.,-,68,.,-
CCN(CC)S(=O)(=O)c1cc(C(=O)n2cccn2)c(Cl)cc1Cl,-,-,18.9,-,-
COc1ccc(C(=O)CC(SCC(NC(C)=O)C(=O)O)c2ccc(Cl)cc2)cc1OC (stereo unspecified),-,-,-,-,-
Clc1cccc(-c2nc(NCCCN3CCOCC3)c3ccccc3n2)c1,-,-,-,-,37
Cc1ccc(OCCC(=O)OCC(=O)NC(=O)NC2CCCC2)cc1,-,.,.,-,.
CC1(C)C2CCC1(C)C(OCC[N+](C)(C)CC(=O)OC1CCCCC1)C2 (stereo unspecified),-,-,20,-,-
CCCCN(C)C(=S)Nc1ccc2nc(N3CCN(CC)CC3)cc(C)c2c1,-,-,-,-,-
N#C/C(=C\c1ccccn1)c1nc2ccccc2s1,-,-,21,-,-
CCN(CC)CCC(=O)Nc1cccc2c1C(=O)c1ccccc1C2=O,-,-,-,-,69
CC[C@@H](C)[C@H](NC(=O)OC(C)(C)C)c1nnc(S(=O)(=O)Cc2cc(C)ccc2C)o1,-,-,24,-,-
Cn1c(=O)c(NCCc2ccccc2)c2c3c(cccc31)C(=O)c1ccccc1-2,-,-,64,-,-
CC1=Nn2c(nnc2-c2cc(-c3ccccc3)n[nH]2)SC1,-,-,-,-,-
COc1ccc(-n2c(-c3ccc(Br)cc3)c[n+]3c2CCc2ccccc2-3)cc1,-,-,-,-,-
Cc1ccc(-c2nc(=S)c3c(n2Cc2ccco2)CC(C)(C)OC3)cc1,-,-,17,-,-
CSc1nc2ccc(NC(=O)NC(=O)c3c(F)cccc3F)cc2s1,-,-,19,-,-
O=C(c1ccco1)c1cn(CC(=O)N2CCCc3ccccc32)c2ccccc12,-,-,19,-,-
Fc1ccc(Nc2ccnc(Nc3ccc(F)cc3)n2)cc1,-,-,-,-,39
Cc1ccc(OCCOCCNC(C)C)c(Br)c1,-,-,-,-,-
Oc1ccc(CCNc2c3ccccc3nc3ccccc23)cc1O,-,-,-,-,39
Clc1cccc(-c2nc(NCCN3CCOCC3)c3ccccc3n2)c1,-,-,-,-,-
CC#CC(=O)NCC1(N(C)Cc2ccccc2)Cc2ccccc2C1,-,-,-,-,-
CN(C)S(=O)(=O)c1ccc(C(=O)OCc2ccc([N+](=O)[O-])cc2)cc1,-,-,-,-,-
SMILES,EBNA-1 inh,HCV NS3 hel inh,GPR7 antagonist,ZTA DNA inh,DNA FID counter
COc1ccc2ccccc2c1C(O)c1nccn1C (stereo unspecified),-,-,-,-,45
COc1ccc2cc(C(C)C(=O)N3CCC(C(N)=O)CC3)ccc2c1 (stereo unspecified),-,-,-,-,-
CC(OC(=O)Cc1c(F)cccc1Cl)C(=O)NC1CCCCC1C (stereo unspecified),.,.,.,-,.
Fc1ccccc1-c1nc(NCCCN2CCOCC2)c2ccccc2n1,-,-,-,-,-
CC(C)c1ccc(C(=O)NCCCN2CCOCC2)cc1,-,-,-,-,-
C[C@H](NC(=O)c1ccco1)C(=O)NC1CCCCCC1,.,.,.,-,.
CC(=O)Nc1ccc(S(=O)(=O)Oc2ccccc2N2CCCCC2)cc1,-,-,20,-,-
O=C(COc1ccc(Br)cc1Cl)NC(=S)N1CCc2ccccc21,-,-,-,-,-
Cc1cccc(N2CCN(C(=S)Nc3ccc4nc(N5CCN(C)CC5)cc(C)c4c3)CC2C)c1 (stereo unspecified),-,-,-,-,47
CC(=O)c1ccc(N2CCN(C(=S)Nc3cccc(Cl)c3)CC2)cc1,56,-,-,-,-
CCCCCc1ccc(OCCOCCn2c[n+](C)c3ccccc32)c(CCCCC)c1,.,-,40,.,37
CC1CCN(S(=O)(=O)c2cccc(C(=O)N(Cc3ccccc3)c3ccccn3)c2)CC1,-,-,19,-,-
COCCn1nnnc1C(c1ccc(OC)cc1OC)N1CCN(c2ccccc2F)CC1 (stereo unspecified),-,-,21,-,-
C=CCn1c(=NC(=O)c2sc3ccccc3c2Cl)sc2cc(S(N)(=O)=O)ccc21,31,-,-,-,-
CC(C)CN1C(=O)c2ccc(NC(=O)c3cccs3)cc2C1=O,-,-,-,-,-
Cc1nc2ccccc2c(=O)n1/N=C/c1ccccc1OC(F)F,-,-,-,-,-
CN(C(=O)COC(=O)c1ccc2ccccc2n1)C1CCS(=O)(=O)C1 (stereo unspecified),+,-,-,+,-
C#CCOCCOCCOCCNc1nc(N2CCN(C(=O)CCCCCCCCCCNC(=O)[C@H](CO)n3cc(CCCCCN)nn3)CC2)nc(N2CCN(C(=O)CCCCCCCCCCNC(=O)[C@H](CCCN=C(N)N)n3cc(C[C@@H](C)CC)nn3)CC2)n1,-,.,.,105,.
CC(C)CCNC(=O)c1cn(CC(C)C)c(=O)c2c1c1ccccc1n2C,-,-,-,-,-
Cc1ccccc1-c1nc(CS(=O)(=O)CC(=O)NCCCN2CC(C)CC(C)C2)c(C)o1 (stereo unspecified),-,-,-,-,37
Cc1sc2nc(SCC(=O)NCc3ccco3)n(Cc3ccccc3)c(=O)c2c1C,-,-,-,-,-
Cc1ccc(CNC(=O)C2CCN(c3nc(C)cc(C)n3)CC2)cc1,-,.,.,-,.
COCCCn1c(SC(C)C(=O)NC2CC2)nc2ccccc2c1=O (stereo unspecified),-,.,.,-,.
CCCCCc1ccc(OCCC[n+]2ccccc2)c(CCCCC)c1,-,-,-,-,45
CCOc1ccc(NC2c3ccccc3C(=O)N2Cc2ccc3c(c2)OCO3)cc1 (stereo unspecified),-,-,-,-,-
O=C(C1CC1)N1CCN=C1SCc1ccc(F)cc1,-,-,-,-,-
COc1ccc(CC(=O)NCC2CCCN(Cc3ccc(SC)cc3)C2)cc1 (stereo unspecified),-,-,-,-,-
CCC(C)c1ccc(C2C3=C(Nc4nc(N)[nH]c(=O)c42)c2ccccc2C3=O)cc1 (stereo unspecified),-,-,-,-,96
Cc1cccc(N2C(=O)C3CCCN3C2=S)c1C (stereo unspecified),.,.,.,-,.

# Assay outcomes from PubChem.
